Screens from PubChem.
KCNK3 block: human KCNK3 channel inhibition, primary screen; B-score at 10 µM; CHO-KCNK3 thallium flux, FluxOR fluorescence; hits give low values; O14649; actives 0.84% (n = 340,000);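 active means B-score under library mean minus 4 SD, starting fluorescence ratio at most library mean plus 5 SD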;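 further: more negative B-score means stronger inhibition of thallium flux through KCNK3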
Target sequence (O14649 whole entry, looked up): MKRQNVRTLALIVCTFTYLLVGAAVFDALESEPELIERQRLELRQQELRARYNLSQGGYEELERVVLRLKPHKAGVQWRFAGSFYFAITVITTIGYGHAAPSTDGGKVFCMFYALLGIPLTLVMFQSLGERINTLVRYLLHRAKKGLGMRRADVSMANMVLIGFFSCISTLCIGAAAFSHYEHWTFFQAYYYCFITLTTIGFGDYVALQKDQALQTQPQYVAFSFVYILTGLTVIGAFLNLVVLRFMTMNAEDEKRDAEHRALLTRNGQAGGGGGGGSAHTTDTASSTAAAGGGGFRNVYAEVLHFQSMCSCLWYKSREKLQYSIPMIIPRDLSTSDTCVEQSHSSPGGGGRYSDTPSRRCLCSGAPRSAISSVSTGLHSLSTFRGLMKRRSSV
hERG rescue: shields human hERG channel from block by proarrhythmic agents; AID 1511; Q12809; CHO-hERG, FluxOR thallium flux, dofetilide IC70 present; activation (rescue from dofetilide block), less the hit threshold, % at 10 µM; actives 0.51% (n = 310,000);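 active means activation above the mean of controls blocked by dofetilide plus 5 SD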;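 further: thallium influx through hERG after potassium depolarization seen as dye fluorescence rise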
Kir21 inh: Kir2.1 (mouse) channel inhibition | HEK293-Kir2.1, FluxOR thallium flux fluorescence; hits give low values | actives 0.85% (n = 310,000) | AID 1672 | B-score at 10 µM;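 active means fluorescence ratio B-score at or below minus 3 SD of library scores, with starting-brightness B-score within 2 SD, cut at about -4.2 in these data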;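 further: channel flux triggered by added potassium and thallium sulfate stimulus; B-score of peak minus minimum fluorescence over baseline after thallium stimulus; more negative B-score means stronger Kir2.1 block with less thallium influx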
KCNK9 inh-1: blocks the human KCNK9 two-pore domain potassium channel; Q9NPC2; HEK293 KCNK9, FluxOR thallium flux fluorescence; hits give low values; B-score at 10 µM; actives 1.2% (n = 310,000);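 active means ratio B-score over 3 SD below the library mean, with starting fluorescence within 5 SD of its mean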;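 further: negative B-score means less thallium flux so channel inhibition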
KCNQ1 act: potentiators or activators of human KCNQ1 potassium channel. P51787. CHO-K1 KCNQ1, thallium flux FluxOR fluorescence; hits give high values. B-score at 10 µM. actives 0.35% (n = 310,000). AID 2648;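 active means fluorescence ratio B-score, a plate-corrected score, at least three library SD, with initial intensity B-score within 5 SD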
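Doses: Single concentration per compound, DMSO matched to controls | Test system: KCNQ1-transfected CHO-K1 cells | Timing: 90 min dye loading and 20 min compound exposure, both at room temperature | Measured by: Kinetic FluxOR thallium fluorescence, 10-s 1-Hz baseline, 110-s post-stimulus read | Medium: Assay buffer with matched DMSO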
KCNQ1 block: inhibitors of human KCNQ1 potassium channel; CHO-K1 KCNQ1, FluxOR thallium flux fluorescence; hits give high values; B-score at 10 µM; actives 1.3% (n = 310,000);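 active means compounds whose thallium flux B-score, printed positive for inhibition, exceeds three library SD while starting fluorescence stays within three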;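 further: channel opened by potassium depolarization with thallium stimulus after 20 min compound exposure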
hERG inh: counter-screen for Kir2.1 inhibitors: effect on human hERG | actives 20% (n = 320) | hERG-expressing cells, thallium flux | shares compounds with Kir21 inh | inhibition, % at 10 µM;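 further: host cells are CHO cells stably expressing hERG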
KCNK9 inh-2: tests whether Kir2.1 inhibitors also affect human KCNK9 | KCNK9-expressing cells, ion flux inhibition | shares compounds with Kir21 inh | AID 2329 | inhibition, % at 10 µM | actives 5% (n = 320)
Kir2-1 patch inh: mouse Kir2.1 inward rectifier channel inhibition | AID 463252 | shares compounds with Kir21 inh | Kir2.1 cells, automated patch-clamp current inhibition | inhibition, % at 25 µM | actives 71% (n = 320)
Numbers without * were called inactive; i = inactive; nt = no result given. Shown are actives, neighbours in structure and some others; about 3.7% of the full set was active somewhere. Unless noted, how the calls were made is not given here.

SMILES	KCNK3 block	hERG rescue	Kir21 inh	KCNK9 inh-1	KCNQ1 act	KCNQ1 block	hERG inh	KCNK9 inh-2	Kir2-1 patch inh
CC(C)NC(=O)Nc1cccc(Cl)c1	i	-11.8	-1.7	i	i	i	nt	nt	nt
COC(=O)Cc1c(C)c2ccc(O)c(CNCc3ccc(OC)c(OC)c3)c2oc1=O	i	-3.4	0.73	i	i	i	nt	nt	nt
CC(=O)Nc1ccccc1NC(=O)C/C(C)=N/NC(=O)C(=O)N1CCCCC1	i	-6.3	-0.31	i	i	i	nt	nt	nt
CCN(C(=O)C(C)OC(=O)CCCNC(=O)c1ccc(Cl)cc1)c1ccccc1 (stereo unspecified)	i	-6.3	-0.01	i	i	i	nt	nt	nt
O=C(c1cc(S(=O)(=O)N2CCOCC2)ccc1F)N(CCc1ccccc1)Cc1ccccc1	i	-10.9	0.04	i	i	i	nt	nt	nt
c1ccc(-c2ccccc2OCCOCCN2CCc3ccccc3C2)cc1	i	-16.2	-8.31*	i	i	i	66.0%*	i	39.1%*
Cc1nn(-c2ccccc2)c(Cl)c1/C=N\NC(=O)c1cnccn1	i	-9.6	-0.16	i	i	i	nt	nt	nt
CC(=O)Nc1ccc(S(=O)(=O)N(C)CC(=O)OCC(=O)N(C)c2ccccc2)cc1	i	-15.1	-0.41	i	i	i	nt	nt	nt
C=CCNC(=O)CSc1nnc(C(CC)N(C)C)n1C1CCCCC1 (stereo unspecified)	i	-8.6	1.98	i	i	i	nt	nt	nt
CCOC(=O)c1cccc(Nc2ncnc3ccc(C)cc23)c1	i	-10.2	-6.05*	i	i	i	i	i	32.4%*
CC(C)Oc1ccccc1/C=N/NC(=O)C1CC1	i	1.2	0.86	i	i	i	nt	nt	nt
CCN(CC)CCCN(C(=O)c1ccc(OC)cc1)c1nc(-c2ccc(OC)cc2)cs1	i	-13.8	-6.07*	i	i	i	i	i	i
C=CCN(CC=C)C(=S)NC(=O)/C=C/c1ccc(C)cc1	i	-4.4	-0.58	i	i	i	nt	nt	nt
COc1ccc(CN(C)CC(O)COc2ccc(-c3ccccc3)cc2)cc1OC (stereo unspecified)	i	-18.2	-0.48	i	i	i	nt	nt	nt
c1ccc2c(c1)CC1(CCCC1)N=C2N1CCOCC1	i	-11.4	0.82	i	i	i	nt	nt	nt
COc1cccc(OC)c1C(=O)Nc1ccc(N2CCCC2)cc1	i	-4.6	3.03	i	i	i	i	i	i
CC(=O)N1CCN(C(=O)c2ccc(OC3CCN(CCc4ccccc4)CC3)cc2)CC1	i	-3.2	-0.92	i	i	i	nt	nt	nt
CC(C)N(Cc1ccccc1)C(=O)COc1ccccc1	i	-1.0	0.24	i	i	i	nt	nt	nt
Cc1cnc(NC(=O)C2CC=CCC2)s1 (stereo unspecified)	i	-3.0	-0.03	i	i	i	nt	nt	nt
CC(C)(C)c1cc(Cl)ccc1OCCOCCN1CCCC1	i	-8.0	-9.63*	i	i	i	58.0%*	i	9.2%*
CN(C)CC#CCOC(c1ccccc1)c1ccccc1	i	0.3	-6.34*	i	i	i	i	i	44.6%*
COc1ccc(CN(C)CC2CCCN(CCc3ccc(F)cc3)C2)cc1OC (stereo unspecified)	i	-2.6	-6.23*	i	i	i	i	i	22.3%*
O=C(O)CCCCCN1C(=O)/C(=C/c2cn(-c3ccccc3)nc2-c2cccs2)SC1=S	i	nt	nt	nt	nt	nt	nt	nt	nt
O=C(COC(=O)c1ccccc1F)Nc1ccc(S(=O)(=O)N2CCOCC2)cc1	i	nt	nt	nt	nt	nt	nt	nt	nt
CCn1c(=O)cc(C(F)(F)F)[nH]c1=S	i	-1.9	2.03	i	i	i	nt	nt	nt
SMILES	KCNK3 block	hERG rescue	Kir21 inh	KCNK9 inh-1	KCNQ1 act	KCNQ1 block	hERG inh	KCNK9 inh-2	Kir2-1 patch inh
COc1ccc(CN(C)CC(O)COC(c2ccc(OC)cc2)c2ccc(OC)cc2)cc1 (stereo unspecified)	i	-17.3	-8.66*	i	i	i	75.0%*	i	i
CCCCN(Cc1ccco1)S(=O)(=O)c1csc(C(N)=O)c1	i	-9.0	-7.23*	i	i	i	i	i	46.1%*
CCOc1ccc(Nc2nc(N)c3ccccc3n2)cc1	i	-9.5	-9.87*	i	i	i	i	i	69.7%*
Cc1ccc(NC(=O)c2cc(C)nc3ccccc23)c(C)c1	i	-9.0	0.1	i	i	i	nt	nt	nt
CN(C)Cc1c(O)ccc2oc(Cc3ccccc3)cc12	i	-8.1	-5.93*	i	i	i	i	i	61.9%*
Cc1cc(NC(=O)CSCC(=O)OC(C)C(=O)c2cc(C)c(C)cc2C)no1 (stereo unspecified)	i	-8.6	-6.31*	i	i	i	i	i	17.6%*
CCCc1c(C)nc2ccc(OC)cc2c1SCCC(=O)O	i	-12.1	0.94	i	i	i	nt	nt	nt
CCc1ccc(NC(=S)Nc2cc(C(=O)O)ccc2N2CC3CC(C2)c2cccc(=O)n2C3)cc1 (stereo unspecified)	i	-12.2	0.02	i	i	i	nt	nt	nt
CCCCN1C2=NC(c3ccccc3)CN2c2ccccc21 (stereo unspecified)	i	-10.2	-3.43	i	i	i	nt	nt	nt
O=C(COC(=O)/C=C/c1ccccc1)NNC(=O)c1ccccc1F	i	nt	nt	nt	nt	nt	nt	nt	nt
N#CC(c1ccc(O)cc1)c1ncc(C(F)(F)F)cc1Cl (stereo unspecified)	i	-6.4	-7.32*	i	i	i	i	i	54.0%*
COc1cc(OC)c(C2=NOC(C(=O)N3CCc4ccccc4C3)C2)cc1Cl (stereo unspecified)	i	-13.4	0.44	i	i	i	nt	nt	nt
CC(C)NC(=O)c1ccc(CN2CCC(Cc3ccccc3)CC2)cc1	i	-4.2	-0.22	i	i	i	nt	nt	nt
Cc1ccc(S(=O)(=O)NCc2ccccc2)cc1C(=O)NCc1ccccn1	i	-9.8	0.77	i	i	i	nt	nt	nt
Fc1ccc(N2CCN(Cc3c[nH]c4ccccc34)CC2)cc1	nt	-10.7	-7.87*	i	i	i	56.0%*	i	39.8%*
CCOC(=O)N1CCN(CC(O)COc2ccccc2C(C)C)CC1 (stereo unspecified)	i	-5.9	0.17	i	i	i	nt	nt	nt
